Read-outs that look alike come from different tables or passages of the source. Some results are limits rather than exact numbers.

As usually defined, the Kd is the constant that tells how readily two partners part at equilibrium. Low values mean a tighter complex, high ones a looser complex. Broadly, the Km is the substrate concentration at which the rate is half of its maximum.

The target in experiment [1] is T1, MsbA-MIANS (Escherichia coli, UniProt P60752). The experiment can be described thus: MIANS fluorescence quenching titration of MsbA-MIANS. It counts as binding. Conditions: for Concentration-dependent quenching of MIANS fluorescence: titration of MsbA-MIANS with negatively charged drugs.
The target in experiment [2] is T1, MsbA-MIANS. Nature of the experiment: Dual sequential titration of MsbA-MIANS fluorescence quenching. It counts as binding. Conditions: for Effect of lipid A pre-binding on ligand binding affinity (in words): ATP at 10 °C, daunorubicin and p[NH]ppA at 23 °C; for Binding affinity of drug after prior binding of nucleotide (in words): ATP bound first, results not shown. The method, boiled down: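 MIANS-labelled MsbA (100 μg/ml) was prepared by labelling with 10 μM MIANS, quenching with DTE and dialysing. It was held in 100 mM Hepes, 50 mM NaCl, 5 mM MgCl2, 0.05% DM, pH 7.5, at 23 °C, or 10 °C for ATP to prevent hydrolysis. […] Data were fitted to a single-site model for Kd and ΔFmax.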

Experiment [3] has as its target T2, MsbA (Escherichia coli, UniProt P60752). The experiment can be described thus: ATPase activity assay. It counts as biochemical. The note with it: ATP 0.05-10 mM, 0.05% DM. The method, boiled down:
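Purified His-tagged MsbA (~100 μg/ml in 0.05% (w/v) DM) assayed colorimetrically for free Pi liberated from ATP across varied ATP levels. Labelled enzyme was first reacted with 10 μM MIANS for 2 h at 23 °C in the dark. Unreacted MIANS was quenched with 1 mM DTE before the ATPase measurement.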

Experiment [4] has as its target T2, MsbA. Nature of the experiment: Modulation of the rate of MsbA labelling by MIANS. It counts as biochemical.
Where [5] appears, read: 23 °C, MsbA 100 μg/ml in 0.05% DM, single-site fit.
Where [6] appears, read: Kd, 23 °C, MsbA 100 μg/ml in 0.05% DM, single-site fit.
Where [7] appears, read: 10 °C, titrated after daunorubicin.
[8] abbreviates: 10 °C, MsbA 100 μg/ml in 0.05% DM, ligand alone.

T1 sequence (P60752 whole entry): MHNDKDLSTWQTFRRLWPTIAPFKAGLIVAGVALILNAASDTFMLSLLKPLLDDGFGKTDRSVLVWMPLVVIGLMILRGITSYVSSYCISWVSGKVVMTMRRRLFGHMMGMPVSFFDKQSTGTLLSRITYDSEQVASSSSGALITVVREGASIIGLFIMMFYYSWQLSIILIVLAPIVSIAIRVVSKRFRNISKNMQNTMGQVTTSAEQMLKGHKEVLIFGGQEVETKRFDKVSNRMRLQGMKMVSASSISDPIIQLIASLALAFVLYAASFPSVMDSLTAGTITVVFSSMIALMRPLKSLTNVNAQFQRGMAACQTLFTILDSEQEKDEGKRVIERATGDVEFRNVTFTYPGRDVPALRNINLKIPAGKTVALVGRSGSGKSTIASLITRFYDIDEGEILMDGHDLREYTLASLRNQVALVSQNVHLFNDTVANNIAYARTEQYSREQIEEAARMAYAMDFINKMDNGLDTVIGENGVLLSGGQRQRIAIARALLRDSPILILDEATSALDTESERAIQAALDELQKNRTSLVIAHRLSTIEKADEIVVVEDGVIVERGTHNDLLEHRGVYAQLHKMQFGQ
T2 sequence (P60752 whole entry): as above

`Nc1ncnc2c1ncn2[C@@H]1O[C@H](COP(=O)(O)OP(=O)(O)O)[C@@H](O)[C@H]1O` [ADP]: at MsbA-MIANS [1] (setting [5]), the equilibrium dissociation constant (Kd) was found to be 130 ± 60 µM and the “Maximal quenching (ΔFmax/F0×100)” value turned out to be 8.48±0.4%.
The like results for `Nc1ncnc2c1ncn2[C@@H]1O[C@H](COP(=O)(O)O)[C@@H](O)[C@H]1O` [AMP] were, in that order, 800 ± 200 µM and 7.84±0.80%.
Take `Nc1ncnc2c1ncn2[C@@H]1O[C@H](CO[P@](=O)(O)O[P@](=O)(O)O[P@@](=O)(O)S)[C@@H](O)[C@H]1O` [ATP[S], adenosine 5´-[γ-thio]triphosphate]: the dissociation constant Kd at MsbA-MIANS [1] (setting [6]) is 1.82 ± 0.29 µM.
On to `Nc1ncnc2c1ncn2[C@@H]1O[C@H](COP(=O)(O)OP(=O)(O)OP(=O)(O)O)[C@@H](O)[C@H]1O` [ATP], for which the Kd on MsbA-MIANS [2] (setting [7]) was 950 ± 230 µM; on MsbA-MIANS [2] (10 °C, titrated after lipid A), 2030 ± 300 µM; on MsbA-MIANS [1] (setting [8]), 3050 ± 430 µM. In addition, the “Maximal quenching (ΔFmax/F0×100)” value is recorded as 5.45±0.41% on MsbA-MIANS [2] (setting [7]) and 12.0±0.78% at MsbA-MIANS [2] (10 °C, titrated after lipid A). Besides, the “Effect of lipid A pre-binding on ligand binding affinity (in words)” value (shortened to “Effect of lipid A pre-binding”) on MsbA-MIANS [2] was “relatively unaffected”. The Michaelis-Menten constant (Km) at MsbA [3] (MIANS-labelled MsbA) is 410 ± 40 µM; on MsbA [3] (unlabelled MsbA), 520 ± 40 µM. For the same compound, the “Kd for ATP binding relative to that of p[NH]ppA” value on MsbA-MIANS [1] (ATP at 10 °C versus p[NH]ppA at 23 °C) is given as above 7 fold.
Consider `COc1cccc2c1C(=O)c1c(O)c3c(c(O)c1C2=O)C[C@@](O)(C(C)=O)C[C@@H]3O[C@H]1C[C@H](N)[C@H](O)[C@H](C)O1` [Daunorubicin], for which the “Reduction in binding affinity after pre-binding of lipid A” value at MsbA-MIANS [2] (10 °C) is on record as around 2 fold. For the same compound, the “Effect of lipid A pre-binding” value at MsbA-MIANS [2] is on record as “did not affect”. Further, the “Binding affinity of drug after prior binding of nucleotide (in words)” value at MsbA-MIANS [2] is given as “reduced”. Also, the dissociation constant Kd on MsbA-MIANS [2] (Kd, 10 °C, titrated after ATP) was 9.59 ± 0.39 µM; at MsbA-MIANS [2] (Kd, 10 °C, titrated after lipid A), 5.03 ± 0.11 µM; at MsbA-MIANS [2] (Kd, 23 °C, titrated after lipid A), 4.42 ± 0.33 µM; on MsbA-MIANS [1] (23 °C, MsbA reconstituted into egg PC proteoliposomes), “essentially the same”; on MsbA-MIANS [1] (Kd, 10 °C, MsbA 100 μg/ml in 0.05% DM, ligand alone) it was 2.97 ± 0.23 µM; on MsbA-MIANS [1] (setting [6]) it was 4.6 ± 0.2 µM. Besides, the dissociation constant (Kd) at MsbA-MIANS [1] (Kd, 23 °C, MsbA reconstituted into egg PC proteoliposomes) is 4.3 ± 0.79 µM. Also, the “Initial rate of labelling” value on MsbA [4] is 27.4±2.3 ms^−1; on MsbA [4] (listed as daunorubicin), “the most”. For the same compound, the Labelling efficiency on MsbA [4] is reported as 87.2±1.3%. Further, the “Maximal quenching (ΔFmax/F0×100)” value at MsbA-MIANS [1] (setting [5]) is recorded as “highest quenching”.
For the compound `O=c1c(O)c(-c2ccc(O)c(O)c2)oc2cc(O)cc(O)c12` [Quercetin], on MsbA [4], the “Initial rate of labelling” value was 85.0±3.1 ms^−1 and the Labelling efficiency is recorded as 78.8±1.0%. This compound also had a Kd at MsbA-MIANS [1] (setting [6]) of 8.56 ± 0.79 µM.
Consider `CC(C)[C@@H]1NC(=O)[C@H](C)OC(=O)[C@@H](C(C)C)NC(=O)[C@@H](C(C)C)OC(=O)[C@H](C(C)C)NC(=O)[C@H](C)OC(=O)[C@@H](C(C)C)NC(=O)[C@@H](C(C)C)OC(=O)[C@H](C(C)C)NC(=O)[C@H](C)OC(=O)[C@@H](C(C)C)NC(=O)[C@@H](C(C)C)OC1=O` [Valinomycin], for which, at MsbA [4], the “Initial rate of labelling” value came to 66.8±3.4 ms^−1 and the Labelling efficiency amounted to 101±3.2%. This compound also registered a Kd at MsbA-MIANS [1] of 0.35 ± 0.04 µM.
With `COc1ccc(CCN(C)CCCC(C#N)(c2ccc(OC)c(OC)c2)C(C)C)cc1OC` (centres unmarked) [Verapamil], on MsbA [4], the “Initial rate of labelling” value worked out at 71.0±2.6 ms^−1 and the Labelling efficiency came to 82.2±3.6%. For the same compound, the Kd on MsbA-MIANS [1] (setting [6]) is 1.26 ± 0.09 µM.
On to `CC[C@]1(O)C[C@@H]2CN(CCc3c([nH]c4ccccc34)[C@@](C(=O)OC)(c3cc4c(cc3OC)N(C)[C@H]3[C@@](O)(C(=O)OC)[C@H](OC(C)=O)[C@]5(CC)C=CCN6CC[C@]43[C@@H]65)C2)C1` [Vinblastine], for which the “Binding affinity of drug after prior binding of nucleotide (in words)” value on MsbA-MIANS [2] is reported as “reduced”. On MsbA [4], the “Initial rate of labelling” value amounted to 182±3.4 ms^−1 and the Labelling efficiency is 105±4.5%. Besides, the “Initial rate of labelling” value at MsbA [4] (listed as vinblastine) is “affected the least”. Moreover, the affinity on MsbA-MIANS [1] (setting [6]), expressed as Kd, was 1.2 ± 0.14 µM.
Turning to `CC1(C)S[C@@H]2[C@H](NC(=O)[C@H](N)c3ccccc3)C(=O)N2[C@H]1C(=O)O` [ampicillin], the “Concentration-dependent quenching of MIANS fluorescence” value at MsbA-MIANS [1] is given as “No concentration-dependent quenching”.
In the case of `O=C(O)c1cn(C2CC2)c2cc(N3CCNCC3)c(F)cc2c1=O` [ciprofloxacin], the “Concentration-dependent quenching of MIANS fluorescence” value at MsbA-MIANS [1] is reported as “No concentration-dependent quenching”.
Same read-out and setting: with `CCn1cc(C(=O)O)c(=O)c2cc(F)c(N3CCNCC3)cc21` [norfloxacin] the entry was “No concentration-dependent quenching”; with `CC1COc2c(N3CCN(C)CC3)c(F)cc3c(=O)c(C(=O)O)cn1c23` (centres unmarked) [ofloxacin], “No concentration-dependent quenching”.
As to `Nc1ncnc2c1ncn2[C@@H]1O[C@H](COP(=O)(O)OP(=O)(O)NP(=O)(O)O)[C@@H](O)[C@H]1O` [p[NH]ppA, adenosine 5′-[β,γ-imido]triphosphate], the Kd was determined as 650 ± 80 µM on MsbA-MIANS [2] (23 °C, titrated after lipid A) and 470 ± 30 µM on MsbA-MIANS [1] (setting [5]). Moreover, the “Maximal quenching (ΔFmax/F0×100)” value on MsbA-MIANS [2] (23 °C, titrated after lipid A) was determined as 23.2±1.2%. The “Effect of lipid A pre-binding” value at MsbA-MIANS [2] is “relatively unaffected”.
As to Lipid A, on MsbA-MIANS [2], the “Increase of ΔFmax for quenching when daunorubicin was bound first” value stood at 2 fold. Moreover, the “Reduction of binding affinity when ATP was pre-bound” value at MsbA-MIANS [2] (10 °C) is around 8 fold. Also, the “Maximal quenching (ΔFmax/F0×100)” value at MsbA-MIANS [2] (10 °C, titrated after ATP) amounted to 17.7±1.0%; at MsbA-MIANS [2] (setting [7]) it was 7.31±0.50%; on MsbA-MIANS [2] (23 °C, titrated after daunorubicin), 15.7±1.4%; at MsbA-MIANS [2] (23 °C, titrated after p[NH]ppA), 10.9±1.2%; at MsbA-MIANS [1] (setting [8]), 6.02±0.11%. Further, the “Reduction of binding affinity when p[NH]ppA was pre-bound” value on MsbA-MIANS [2] (23 °C) is around 3 fold. The compound further returned a Labelling efficiency at MsbA [4] (23 °C, MIANS:MsbA stoichiometry after 2000 s, drug at ~5-fold its Kd (2-40 μM)) of 118±9.2%.

For the origin of these results see article PMC2662489 (Biochemical Journal, 2009).
